The source made the active and inactive calls. The rule behind the calls is not given here.
Columns and labels:
MCF7-DOX [1] = assay: Cytotoxicity against human MCF7/Dox cells assessed as reduction in cell viability after 48 hrs by MTT assay; assay type: cell-based
[2] = Cytotoxicity against human MCF7/Dox cells assessed as cell survival at 12.5 uM after 48 hrs by MTT assay relative to control; assay type: cell-based; details: read-out: Survival
[3] = Reversal of P-gp-mediated multidrug resistance in human MCF7/Dox cells assessed as potentiation of doxorubicin-induced cytotoxicity by measuring doxorubicin IC50 at 12.5 uM after 48 hrs by MTT assay (reference value: 51.19 +/- 0.95 microM)
MCF7-DOX [4] = assay: Antitumour activity against human MCF7/Dox cells xenografted in Balb/c mouse assessed as tumour growth inhibition at 2 mg/kg measured after 30 days; assay type: functional, organism-based
[5] = Cytotoxicity against human H69 cells assessed as growth inhibition after 48 hrs by MTT assay; assay type: cell-based; details: H69 cells (NCI-H69)
[6] = Cytotoxicity against human H69AR cells assessed as growth inhibition after 48 hrs by MTT assay; assay type: cell-based
[7] = Cytotoxicity against MDCK2 cells assessed as growth inhibition after 48 hrs by MTT assay; assay type: cell-based, Canis lupus familiaris; details: dog, MDCK2 (MDCK-II) cells
[8] = Cytotoxicity against MDCK2 cells expressing BCRP assessed as growth inhibition after 48 hrs by MTT assay; assay type: ADME, cell-based, Canis lupus familiaris; details: dog, MDCK2 (MDCK-II) cells expressing BCRP
[9] = Cytotoxicity against human MCF7 cells assessed as growth inhibition after 48 hrs by MTT assay; assay type: cell-based
[10] = Cytotoxicity against human MCF7/Dox cells assessed as growth inhibition after 48 hrs by MTT assay; assay type: cell-based
[11] = target: Multidrug resistance-associated protein 1 (Homo sapiens, UniProt P33527); assay: Reversal of MRP-1 (unknown origin)-mediated multidrug resistance expressed in human H69AR cells assessed as potentiation of doxorubicin-induced cytotoxicity at 25 uM after 48 hrs by MTT assay; assay type: cell-based
In short: (§1)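 Transporter selectivity screen by MTT in H69AR (MRP1-overexpressing) with doxorubicin, and in MDCK II BCRP with mitoxantrone. Compound tested at 12.5 and 25 µM alongside the cytostatic. Reversal read as decreased viability versus cytostatic alone.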

[12] = target: T1, Broad substrate specificity ATP-binding cassette transporter ABCG2 (Homo sapiens, UniProt Q9UNQ0); assay: Reversal of ABCG2 (unknown origin)-mediated multidrug resistance expressed in MDCK2 cells assessed as potentiation of mitoxantrone-induced cytotoxicity at 25 uM after 48 hrs by MTT assay; assay type: cell-based; in short: as §1
T1 sequence (Q9UNQ0 whole entry): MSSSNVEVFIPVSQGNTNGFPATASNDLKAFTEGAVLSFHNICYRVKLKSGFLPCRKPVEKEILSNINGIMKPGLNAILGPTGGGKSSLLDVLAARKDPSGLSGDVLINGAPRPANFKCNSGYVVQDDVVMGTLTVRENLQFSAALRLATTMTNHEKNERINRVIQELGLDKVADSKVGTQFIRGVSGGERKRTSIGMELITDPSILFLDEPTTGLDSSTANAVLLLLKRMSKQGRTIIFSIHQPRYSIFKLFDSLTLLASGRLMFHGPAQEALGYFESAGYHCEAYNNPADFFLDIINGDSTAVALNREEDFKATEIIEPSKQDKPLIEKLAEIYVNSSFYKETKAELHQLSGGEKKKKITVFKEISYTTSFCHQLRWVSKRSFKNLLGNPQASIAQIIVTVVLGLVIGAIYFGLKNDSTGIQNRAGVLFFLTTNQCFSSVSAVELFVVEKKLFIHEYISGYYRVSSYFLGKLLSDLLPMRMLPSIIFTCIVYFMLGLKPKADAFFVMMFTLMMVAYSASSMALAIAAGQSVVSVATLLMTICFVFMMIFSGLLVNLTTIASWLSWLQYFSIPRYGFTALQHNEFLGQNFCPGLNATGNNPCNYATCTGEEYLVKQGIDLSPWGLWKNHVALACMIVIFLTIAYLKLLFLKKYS

[13] = target: ATP-dependent translocase ABCB1 (Homo sapiens, UniProt P08183); assay: Reversal of P-gp mediated drug efflux in human MCF7/Dox cells assessed as increase in intracellular doxorubicin accumulation at 12.5 uM after 24 hrs by DAPI based fluorescence microscopic analysis; assay type: cell-based
In short: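 MCF-7/DOX cells exposed to DOX 8 µM with or without compound at 12.5 µM. Nuclei stained with DAPI. Intracellular DOX red fluorescence imaged by fluorescence microscopy.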

MCF7-DOX [14] = assay: Down regulation of p-gp protein expression in human MCF7/Dox cells at 12.5 uM in presence of doxorubicin by Western blotting analysis; assay type: functional, cell-based; details: TDE = time-dependent effect
In short: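 MCF-7/DOX cells exposed to compound (12.5 µM), DOX (8 µM), or the combination for 24 h and 48 h. P-gp protein measured by western blot. MCF-7 parental cells used as reference.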

MCF7-DOX [15] = assay: Down regulation of p-gp mRNA expression in human MCF7/Dox cells at 12.5 uM in presence of doxorubicin after 48 hrs by RT-PCR analysis; assay type: functional, cell-based
In short: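 MCF-7/DOX cells exposed for 48 h to compound (12.5 µM), DOX (8 µM), or both. P-gp mRNA measured by RT-PCR versus control and DOX-alone groups.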

[16] = Toxicity in Balb/c mouse xenografted with human MCF7/Dox cells assessed as body weight at 5 to 15 mg/kg administered for 30 days and measured for every 2 days; assay type: organism-based; details: in vivo
MCF7-DOX [17] = assay: Antitumour activity against human MCF7/Dox cells xenografted in Balb/c mouse assessed as tumour growth inhibition at 5 to 15 mg/kg in presence of doxorubicin and measured after 30 days; assay type: functional, organism-based
[18] = Toxicity in Balb/c mouse xenografted with human MCF7/Dox cells assessed as effect on body weight at 5 to 15 mg/kg in presence of doxorubicin and measured after 30 days; assay type: organism-based; details: in vivo, 720 h
MCF7 [19] = assay: Antimigratory activity against human MCF7 cells after 24 hrs by wound healing assay; assay type: functional, cell-based
In short: (§2)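 Wound-healing assay on confluent monolayers of MCF-7 or MCF-7/DOX cells. Cells treated 24 h, then wound width imaged and migration quantified against untreated control cells. Means ± SD, n = 3.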

MCF7-DOX [20] = assay: Antimigratory activity against human MCF7/Dox cells after 24 hrs by wound healing assay; assay type: functional, cell-based; in short: as §2
MCF7 [21] = assay: Antimigratory activity against human MCF7 cells after 36 hrs by crystal violet staining based transwell migration assay; assay type: functional, cell-based
In short: (§3)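 Transwell migration assay with MCF-7 or MCF-7/DOX cells treated 36 h. Migrated cells quantified against untreated control cells. Means ± SD, n = 3.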

MCF7-DOX [22] = assay: Antimigratory activity against human MCF7/Dox cells after 36 hrs by crystal violet staining based transwell migration assay; assay type: functional, cell-based; in short: as §3
MCF7-DOX [23] = assay: Antitumour activity against human MCF7/Dox cells xenografted in Balb/c mouse assessed as reduction in tumour volume at 5 to 15 mg/kg and measured after 30 days; assay type: functional, organism-based
MCF7-DOX [24] = assay: Antitumour activity against human MCF7/Dox cells xenografted in Balb/c mouse assessed as reduction in tumour weight at 5 to 15 mg/kg and measured after 30 days; assay type: functional, organism-based

Chain of ATP-dependent translocase ABCB1 (P08183 whole entry): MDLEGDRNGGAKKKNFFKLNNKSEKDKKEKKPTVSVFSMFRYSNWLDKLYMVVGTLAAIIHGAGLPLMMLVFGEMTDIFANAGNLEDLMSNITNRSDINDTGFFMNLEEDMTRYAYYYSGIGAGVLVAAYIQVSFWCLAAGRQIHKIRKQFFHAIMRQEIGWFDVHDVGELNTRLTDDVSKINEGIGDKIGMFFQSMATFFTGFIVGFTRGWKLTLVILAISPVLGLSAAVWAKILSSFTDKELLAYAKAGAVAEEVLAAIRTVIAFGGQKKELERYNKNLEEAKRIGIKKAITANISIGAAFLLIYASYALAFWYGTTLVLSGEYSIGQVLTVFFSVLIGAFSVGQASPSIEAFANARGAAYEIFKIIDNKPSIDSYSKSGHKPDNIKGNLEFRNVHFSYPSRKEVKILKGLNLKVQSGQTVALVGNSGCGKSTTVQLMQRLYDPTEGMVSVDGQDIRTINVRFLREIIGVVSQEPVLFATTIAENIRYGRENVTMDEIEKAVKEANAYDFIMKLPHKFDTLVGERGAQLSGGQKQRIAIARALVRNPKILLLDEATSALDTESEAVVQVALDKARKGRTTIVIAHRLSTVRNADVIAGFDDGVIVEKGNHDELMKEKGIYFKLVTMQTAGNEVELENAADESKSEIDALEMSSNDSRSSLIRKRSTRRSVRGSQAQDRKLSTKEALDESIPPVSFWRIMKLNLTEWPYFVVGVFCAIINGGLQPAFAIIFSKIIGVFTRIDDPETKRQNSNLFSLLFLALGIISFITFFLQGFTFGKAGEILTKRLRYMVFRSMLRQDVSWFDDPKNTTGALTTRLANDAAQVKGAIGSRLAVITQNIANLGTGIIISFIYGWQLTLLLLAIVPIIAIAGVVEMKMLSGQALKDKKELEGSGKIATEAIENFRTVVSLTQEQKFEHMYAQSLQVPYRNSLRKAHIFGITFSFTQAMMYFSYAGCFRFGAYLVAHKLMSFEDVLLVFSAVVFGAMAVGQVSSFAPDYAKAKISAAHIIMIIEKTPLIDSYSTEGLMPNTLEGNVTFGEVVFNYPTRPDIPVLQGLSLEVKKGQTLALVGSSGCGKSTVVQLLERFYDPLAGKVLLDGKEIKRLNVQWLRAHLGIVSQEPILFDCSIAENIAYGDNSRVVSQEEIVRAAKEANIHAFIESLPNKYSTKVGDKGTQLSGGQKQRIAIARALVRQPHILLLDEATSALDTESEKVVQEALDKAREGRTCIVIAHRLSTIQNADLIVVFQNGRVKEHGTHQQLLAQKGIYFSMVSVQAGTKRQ
Chain of Multidrug resistance-associated protein 1 (P33527 whole entry): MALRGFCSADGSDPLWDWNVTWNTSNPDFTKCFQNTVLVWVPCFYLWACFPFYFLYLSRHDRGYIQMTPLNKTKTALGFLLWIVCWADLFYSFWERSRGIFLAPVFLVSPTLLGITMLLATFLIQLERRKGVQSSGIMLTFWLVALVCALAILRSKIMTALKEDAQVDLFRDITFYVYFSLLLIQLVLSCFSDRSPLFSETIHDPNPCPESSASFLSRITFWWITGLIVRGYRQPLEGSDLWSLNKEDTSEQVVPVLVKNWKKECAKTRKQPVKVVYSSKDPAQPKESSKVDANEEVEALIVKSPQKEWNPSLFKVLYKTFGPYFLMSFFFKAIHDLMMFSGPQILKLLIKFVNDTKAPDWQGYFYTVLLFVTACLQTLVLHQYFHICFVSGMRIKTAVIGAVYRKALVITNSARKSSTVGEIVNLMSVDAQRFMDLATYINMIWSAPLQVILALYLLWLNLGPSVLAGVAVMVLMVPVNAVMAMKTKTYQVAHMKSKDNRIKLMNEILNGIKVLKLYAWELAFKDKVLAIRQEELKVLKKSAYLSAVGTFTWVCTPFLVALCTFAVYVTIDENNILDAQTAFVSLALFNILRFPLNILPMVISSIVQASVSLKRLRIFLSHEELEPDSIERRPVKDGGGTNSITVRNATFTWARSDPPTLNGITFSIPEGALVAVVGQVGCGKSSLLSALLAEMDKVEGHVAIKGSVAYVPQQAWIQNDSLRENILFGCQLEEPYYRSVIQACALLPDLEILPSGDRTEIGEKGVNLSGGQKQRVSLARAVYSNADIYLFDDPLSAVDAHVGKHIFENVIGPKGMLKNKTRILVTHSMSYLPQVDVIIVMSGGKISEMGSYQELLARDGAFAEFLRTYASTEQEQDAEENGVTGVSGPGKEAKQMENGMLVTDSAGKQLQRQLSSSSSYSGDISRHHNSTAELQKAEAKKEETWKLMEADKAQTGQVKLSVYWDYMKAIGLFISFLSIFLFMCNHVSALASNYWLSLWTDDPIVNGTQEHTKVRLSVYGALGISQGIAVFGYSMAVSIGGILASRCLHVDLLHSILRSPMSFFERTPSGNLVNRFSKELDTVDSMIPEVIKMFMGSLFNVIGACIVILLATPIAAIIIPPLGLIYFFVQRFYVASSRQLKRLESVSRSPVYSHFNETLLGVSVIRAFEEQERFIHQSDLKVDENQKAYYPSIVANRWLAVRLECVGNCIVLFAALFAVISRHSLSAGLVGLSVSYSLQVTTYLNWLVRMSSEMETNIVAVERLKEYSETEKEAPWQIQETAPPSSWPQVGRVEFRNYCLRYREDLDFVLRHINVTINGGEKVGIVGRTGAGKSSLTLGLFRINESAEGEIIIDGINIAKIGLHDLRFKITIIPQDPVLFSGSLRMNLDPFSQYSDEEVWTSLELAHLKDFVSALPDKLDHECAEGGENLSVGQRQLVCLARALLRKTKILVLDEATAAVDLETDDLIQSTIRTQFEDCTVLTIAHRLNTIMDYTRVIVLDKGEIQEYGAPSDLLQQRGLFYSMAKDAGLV

SMILES	IC50 (MCF7-DOX [1]) [µM]	viability at 48 h, 12.5 µM [2] [%]	IC50 [3] [µM]	further results
COc1cc(OC)c(C(=O)/C=C/c2cccc(N3CCN(C(=O)OC(C)(C)C)CC3)c2)c(O)c1CC=C(C)C	42.6	93	–	–
COc1cc(O)c(C(=O)/C=C/c2ccc(N3CCN(C(=O)OC(C)(C)C)CC3)cc2)c(OC)c1	47.3	90.6	–	–
COc1cc(OC)c(C(=O)/C=C/c2ccc(N3CCN(C(=O)OC(C)(C)C)CC3)cc2)c(O)c1CC=C(C)C	> 100	> 99	–	–
COc1cc(OC)c(C(=O)/C=C/c2ccc(N(C)C)cc2)c(O)c1CC=C(C)C	> 100	> 99	–	–
COc1cc(OC)c(C(=O)/C=C/c2cccc(N3CCOCC3)c2)c(O)c1CC=C(C)C	> 100	> 99	–	–
COc1cc(OC)c(C(=O)/C=C/c2cccc(N3CCNCC3)c2)c(O)c1C	98.7	95.8	4	–
COc1c(C)c(O)c(C)c(O)c1C(=O)/C=C/c1ccccc1	46.8	86	–	–
COc1cccc2c1C(=O)c1c(O)c3c(c(O)c1C2=O)C[C@@](O)(C(=O)CO)C[C@@H]3O[C@H]1C[C@H](N)[C@H](O)[C@H](C)O1	–	–	–	inhibition (MCF7-DOX [4]): inactive
COc1cc(OC)c(C(=O)/C=C/c2cccc(Cl)c2)c(O)c1CC=C(C)C	59.5	> 99	–	–
COc1cc(O)c(C(=O)/C=C/c2ccc(N3CCNCC3)cc2)c(OC)c1	67.5	94.2	16.62	–
CCc1c(OC)cc(OC)c(C(=O)/C=C/c2cccc(N3CCNCC3)c2)c1O	> 100	89.5	–	–
COc1cc(OC)c(C(=O)/C=C/c2cc(OC)c(OC)c(OC)c2)c(O)c1CC=C(C)C	74.9	90.8	26.56	–
COc1cc(OC)c(C(=O)/C=C/c2ccc(C(F)(F)F)cc2)c(O)c1CC=C(C)C	73.7	> 99	23.59	–
COc1cc(OC)c(C(=O)/C=C/c2ccc(N3CCNCC3)cc2)c(O)c1CC=C(C)C	57.8	98.3	14.84	–
COc1cc(O)c(C(=O)/C=C/c2cccc(N3CCN(C)CC3)c2)c(OC)c1	62.2	> 99	–	–
COc1cc(OC)c(C(=O)/C=C/c2cccc([N+](=O)[O-])c2)c(O)c1CC=C(C)C	57	> 99	8.83	–
COc1cc(OC)c(C(=O)/C=C/c2cccc(N3CCNCC3)c2)c(O)c1CC=C(C)C	99.9	> 99	–	GI50 at 48 h [5]: > 100 µM; GI50 at 48 h [6]: 91.7 µM; GI50 at 48 h [7]: > 100 µM; GI50 at 48 h [8]: > 100 µM; GI50 at 48 h [9]: > 100 µM; GI50 at 48 h [10]: > 100 µM; inhibition (INH) [11]: Not Active; inhibition (INH) [12]: Not Active; inhibition (INH) [13]: Active; inhibition (MCF7-DOX [14]): Tde; inhibition (MCF7-DOX [15]): Active; Activity [16]: Non-Toxic; TGI (MCF7-DOX [17]): Active; Activity [18]: Non-Toxic; inhibition (MCF7 [19]): Active; inhibition (MCF7-DOX [20]): Active; inhibition (MCF7 [21]): Active; inhibition (MCF7-DOX [22]): Active; inhibition (MCF7-DOX [23]): inactive; inhibition (MCF7-DOX [24]): inactive
